Measured values pooled from the literature.
HDAC5: Histone deacetylase 5 (HDAC5, Homo sapiens, UniProt Q9UQL6)
SLC6A3: Sodium-dependent dopamine transporter (SLC6A3, Homo sapiens, UniProt Q01959)
DRD3: D(3) dopamine receptor (DRD3, Homo sapiens, UniProt P35462)

| SMILES | target | test | setting | IC50 [µM] |
| --- | --- | --- | --- | --- |
| COc1ccc(N(Cc2csc(-c3ccc(Br)cc3)n2)C(=O)CCCCCC(=O)NO)cc1 | HDAC5 | enzyme activity, inhibitor |  | > 10 |
| O[C@@H]1[C@H](O)[C@@H]2C[C@@H]2[C@H]1n1cnc2c(NCCC3CC3)ncnc21 | SLC6A3 | transporter uptake, inhibitor, radiometric |  | 9.3 |
| Cc1cc(O)c(-c2ccc([C@@H](C)CN(C)C)cc2)c2c1[nH]c(=O)c1sccc12 | Cyclin-dependent kinase 12, with cyclin K (CDK12, Homo sapiens, UniProt Q9NYV4) | enzyme activity, inhibitor |  | > 1 |
| Cc1[nH]c(C)c(S(=O)(=O)Nc2ccc(C(F)(F)F)c3ncccc23)c1C(=O)N1CCC(F)(F)C1 | DRD3 | G protein activation, antagonist, BRET |  | 15 |
| NS(=O)(=O)c1ccc(Nc2nc(-c3cc4cc(Br)ccc4oc3=O)cs2)c(Br)c1 | Carbonic anhydrase 12 (CA12, Homo sapiens, UniProt O43570) | enzyme activity, inhibitor, absorbance |  | 6.18 |
| CCCN(CCC)S(=O)(=O)c1ccc(C(=O)O)cc1 | Taste receptor type 2 member 16 (TAS2R16, Homo sapiens, UniProt Q9NYV7, N96T) | inositol phosphate, antagonist, TR-FRET |  | 2180 |
| Cc1[nH]c(C)c(S(=O)(=O)Nc2cc(Cl)cc(Cl)c2Cl)c1C(=O)N1CCC(F)(F)C1 | DRD3 | β-arrestin recruitment, antagonist |  | 12 |
| N#CC[C@@]12C[C@@H]1[C@@H](n1cnc3c(NCCCCCCc4ccccc4)nc(I)nc31)[C@H](O)[C@@H]2O | SLC6A3 | transporter uptake, inhibitor, radiometric |  | 1.7 |
| Cc1[nH]c(C)c(S(=O)(=O)Nc2ccc(C(F)(F)F)c(Cl)c2)c1C(=O)N1CCc2ccccc21 | DRD3 | G protein activation, antagonist, BRET |  | 21 |
| O=C(NO)c1ccc(Cn2cnc3c(Nc4ccc(Cl)cc4)ncnc32)cc1 | HDAC5 | enzyme activity, inhibitor |  | 0.473 |
| CN(C)C(=O)c1cc2cnc(Nc3ccc(-c4cccc5c(=O)cc(N6CCOCC6)oc45)cc3)nc2n1C1CCCC1 | DNA-dependent protein kinase catalytic subunit (PRKDC, Homo sapiens, UniProt P78527) | enzyme activity, inhibitor |  | 0.202 |
| Cc1[nH]c(C)c(S(=O)(=O)Nc2ccc(Cl)c(C(F)(F)F)c2)c1C(=O)N1CCC(F)(F)C1 | DRD3 | G protein activation, antagonist, BRET |  | 15 |
| COc1ccc(N(Cc2csc(-c3ccccc3)n2)C(=O)CCCCCC(=O)NO)cc1 | HDAC5 | enzyme activity, inhibitor |  | > 10 |
| O=C(Nc1ccc2[nH]c(=O)oc2c1)C(=O)N1CCC(Cc2ccc(F)cc2)CC1 | Glutamate NMDA receptor; GRIN1/GRIN2B (GRIN1/GRIN2B, Homo sapiens, UniProt Q05586+Q13224) | ion current, two-electrode voltage clamp | oocytes | 0.029 |
| CCc1ccc(NS(=O)(=O)c2c(C)[nH]c(C)c2C(=O)N2CCC(F)(F)C2)cc1Cl | DRD3 | β-arrestin recruitment, antagonist |  | 5.2 |
| COc1c(Cl)cccc1Nc1c(-c2ccncc2OC[C@@H]2COCCO2)[nH]c2c1C(=O)NCC2 | Discoidin domain-containing receptor 2 (DDR2, Homo sapiens, UniProt Q16832) | ligand displacement, TR-FRET |  | 0.053 |
